Assay results: ChEMBL document CHEMBL4033621, “Design, synthesis and biological evaluation of new pyrazolyl-ureas and imidazopyrazolecarboxamides able to interfere with MAPK and PI3K upstream signaling involved in the angiogenesis” (Eur J Med Chem, 2017)
Calls of active or inactive are those of the source. The rule behind the calls is not given here.

Tests used:
Homo sapiens [1] = species on record: Homo sapiens; experiment: Effect on VEGF-stimulated PI3K signaling pathway in HUVEC assessed as AKT phosphorylation level at 20 uM pretreated for 10 mins followed by VEGF stimulation and subsequent compound addition measured after 20 mins by Western blot analysis relative to control
Procedure, shortened: (§1)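 HUVEC grown to confluence in M199 with 10% FCS, ECGS, heparin, hydrocortisone, then starved ≥4 h in medium alone. Pre-incubated 10 min at 37°C with compound 20 µM in DMSO, then VEGF 50 ng/mL plus compound for 20 min. Lysates (30 µg) immunoblotted for phospho-ERK1/2, phospho-p38MAPK or phospho-Akt, with tubulin as loading control. ECL detection, densitometry. Results given relative to VEGF+DMSO on the same blot (100%), ≥2 independent experiments.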

Homo sapiens [2] = species on record: Homo sapiens; experiment: Effect on VEGF-stimulated MAPK signaling pathway in HUVEC assessed as p38 MAPK phosphorylation level at 20 uM pretreated for 10 mins followed by VEGF stimulation and subsequent compound addition measured after 20 mins by Western blot analysis relative to control; procedure, shortened: as §1
Homo sapiens [3] = species on record: Homo sapiens; experiment: Effect on VEGF-stimulated MAPK signaling pathway in HUVEC assessed as ERK1/2 phosphorylation level at 20 uM pretreated for 10 mins followed by VEGF stimulation and subsequent compound addition measured after 20 mins by Western blot analysis relative to control; procedure, shortened: as §1
HUVEC = experiment: Antimigratory activity against VEGF-stimulated HUVEC at 20 uM measured up to 15 hrs in presence of CMFDA probe by microscopy-based wound healing assay; assay type: functional, cell-based; settings: Homo sapiens
Procedure, shortened: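 Confluent HUVEC (48 h growth) labelled with CMFDA (1:5000 of 10 mM stock), scratched with sterile tip, washed with PBS, then given VEGF 50 ng/mL plus compound 20 µM (DMSO control). Wounds imaged at 0 and 15 h by microscopy. Colonized area = area 0 h − area 15 h, expressed as percent of control set at 100%.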

CC(C)(C)c1cc(NC(=O)Nc2ccc(F)cc2)n(CC(O)c2ccccc2)n1 (stereo not given)
Activity (Homo sapiens [1]): -83%
Activity (Homo sapiens [2]): -70%
Activity (Homo sapiens [3]): -67%
Activity (HUVEC): inactive

CCOC(=O)c1cnn2c1N(C(=O)Nc1cccc(C(F)(F)F)c1)C(c1ccccc1)C2 (stereo not given)
Activity (Homo sapiens [1]): Active
Activity (Homo sapiens [2]): 200 to 300%
Activity (Homo sapiens [3]): -26%
Activity (HUVEC): inactive

CCOC(=O)c1cnn(CC(=O)c2ccccc2)c1NC(=O)Nc1cccc(F)c1
Activity (Homo sapiens [1]): 63%
Activity (Homo sapiens [2]): Active
Activity (Homo sapiens [3]): Active
Activity (HUVEC): inactive

CCOC(=O)c1cc(NC(=O)Nc2cccc(F)c2)n(CC(O)c2ccccc2)n1 (stereo not given)
Activity (Homo sapiens [1]): 51%
Activity (Homo sapiens [2]): Active
Activity (Homo sapiens [3]): Active
Activity (HUVEC): inactive

CC(C)(C)c1cc2n(n1)CC(c1ccccc1)N2C(=O)Nc1ccccc1F (stereo not given)
Activity (Homo sapiens [1]): inactive
Activity (Homo sapiens [2]): Active
Activity (HUVEC): inactive

CC(C)(C)c1cc2n(n1)CC(c1ccccc1)N2C(=O)Nc1cccc(F)c1 (stereo not given)
Activity (Homo sapiens [1]): Active
Activity (Homo sapiens [2]): Active
Activity (HUVEC): inactive

CCOC(=O)c1cc(NC(=O)Nc2cccc(C(F)(F)F)c2)n(CC(O)c2ccccc2)n1 (stereo not given)
Activity (Homo sapiens [1]): inactive
Activity (Homo sapiens [2]): -61%
Activity (Homo sapiens [3]): Active
Activity (HUVEC): inactive

CC(C)(C)c1cc2n(n1)CC(c1ccccc1)N2C(=O)Nc1ccc(F)cc1 (stereo not given)
Activity (Homo sapiens [1]): Active
Activity (Homo sapiens [2]): Active
Activity (HUVEC): inactive

CCOC(=O)c1cnn(CC(=O)c2ccccc2)c1NC(=O)Nc1ccccc1F
Activity (Homo sapiens [1]): inactive
Activity (Homo sapiens [2]): Active
Activity (Homo sapiens [3]): inactive
Activity (HUVEC): inactive

CCOC(=O)c1cnn(CC(=O)c2ccccc2)c1NC(=O)Nc1cccc(C(F)(F)F)c1
Activity (Homo sapiens [1]): Active
Activity (Homo sapiens [2]): Active
Activity (Homo sapiens [3]): Active
Activity (HUVEC): inactive

O=C(c1cnn2c1N(C(=O)Nc1cccc(C(F)(F)F)c1)C(c1ccccc1)C2)N1CCCCC1 (stereo not given)
Activity (Homo sapiens [1]): Active
Activity (Homo sapiens [2]): 200 to 300%
Activity (Homo sapiens [3]): 83%
Activity (HUVEC): inactive

CCOC(=O)c1cc2n(n1)CC(c1ccccc1)N2C(=O)Nc1cccc(F)c1 (stereo not given)
Activity (Homo sapiens [1]): Active
Activity (Homo sapiens [2]): Active
Activity (HUVEC): inactive

CCOC(=O)c1cc(NC(=O)Nc2ccccc2F)n(CC(O)c2ccccc2)n1 (stereo not given)
Activity (Homo sapiens [1]): inactive
Activity (Homo sapiens [2]): 97%
Activity (Homo sapiens [3]): -89%
Activity (HUVEC): inactive

CC(C)(C)c1cc(NC(=O)Nc2cccc(C(F)(F)F)c2)n(CC(O)c2ccccc2)n1 (stereo not given)
Activity (Homo sapiens [2]): Active
Activity (Homo sapiens [3]): Active
Activity (HUVEC): inactive

CCOC(=O)c1cnn(CC(C)O)c1NC(=O)Nc1cccc(C(F)(F)F)c1 (stereo not given)
Activity (Homo sapiens [1]): Active
Activity (Homo sapiens [2]): Active
Activity (Homo sapiens [3]): Active
Activity (HUVEC): inactive

CC(C)(C)c1cc2n(n1)CC(c1ccccc1)N2C(=O)Nc1cccc(C(F)(F)F)c1 (stereo not given)
Activity (Homo sapiens [1]): Active
Activity (Homo sapiens [2]): 140%
Activity (HUVEC): inactive

CCCC(O)Cn1ncc(C(=O)OCC)c1NC(=O)Nc1cccc(C(F)(F)F)c1 (stereo not given)
Activity (Homo sapiens [1]): -29%
Activity (Homo sapiens [2]): 180%
Activity (Homo sapiens [3]): -59%
Activity (HUVEC): Active

CCOC(=O)c1cnn(CC(=O)c2ccccc2)c1NC(=O)Nc1ccc(F)cc1
Activity (Homo sapiens [1]): 96%
Activity (Homo sapiens [2]): Active
Activity (Homo sapiens [3]): Active
Activity (HUVEC): inactive

CCOC(=O)c1cnn(CC(O)c2ccccc2)c1NC(=O)Nc1cccc(C(F)(F)F)c1 (stereo not given)
Activity (Homo sapiens [1]): -37%
Activity (Homo sapiens [2]): 150%
Activity (Homo sapiens [3]): -70%
Activity (HUVEC): inactive

CCOC(=O)c1cc2n(n1)CC(c1ccccc1)N2C(=O)Nc1ccc(F)cc1 (stereo not given)
Activity (Homo sapiens [1]): Active
Activity (Homo sapiens [2]): Active
Activity (HUVEC): inactive

CCOC(=O)c1cc(NC(=O)Nc2ccc(F)cc2)n(CC(O)c2ccccc2)n1 (stereo not given)
Activity (Homo sapiens [1]): inactive
Activity (Homo sapiens [2]): -81%
Activity (Homo sapiens [3]): Active
Activity (HUVEC): inactive

NC(=O)c1cnn2c1N(C(=O)Nc1cccc(C(F)(F)F)c1)C(c1ccccc1)C2 (stereo not given)
Activity (Homo sapiens [1]): Active
Activity (Homo sapiens [2]): 200 to 300%
Activity (Homo sapiens [3]): inactive
Activity (HUVEC): inactive

CCOC(=O)c1cnn(CC(O)CC)c1NC(=O)Nc1cccc(C(F)(F)F)c1 (stereo not given)
Activity (Homo sapiens [1]): Active
Activity (Homo sapiens [2]): Active
Activity (Homo sapiens [3]): inactive
Activity (HUVEC): inactive

CCOC(=O)c1cc2n(n1)CC(c1ccccc1)N2C(=O)Nc1cccc(C(F)(F)F)c1 (stereo not given)
Activity (Homo sapiens [1]): Active
Activity (Homo sapiens [2]): Active
Activity (Homo sapiens [3]): -75%
Activity (HUVEC): inactive

CCOC(=O)c1cc2n(n1)CC(c1ccccc1)N2C(=O)Nc1ccccc1F (stereo not given)
Activity (Homo sapiens [1]): inactive
Activity (Homo sapiens [2]): Active
Activity (HUVEC): inactive

CC(C)(C)c1cc(NC(=O)Nc2ccccc2F)n(CC(O)c2ccccc2)n1 (stereo not given)
Activity (Homo sapiens [1]): inactive
Activity (Homo sapiens [2]): -74%
Activity (Homo sapiens [3]): Active
Activity (HUVEC): inactive

CC(C)(C)c1cc(NC(=O)Nc2cccc(F)c2)n(CC(O)c2ccccc2)n1 (stereo not given)
Activity (Homo sapiens [1]): Active
Activity (Homo sapiens [2]): 199%
Activity (Homo sapiens [3]): Active
Activity (HUVEC): inactive
